{"source": "ChEMBL document CHEMBL3244104", "about": "“New inhibitors of platelet aggregation. 5'-Phosphate, 5'-phosphorothioate, and 5'-O-sulfamoyl derivatives of 2-substituted adenosine analogues” (J Med Chem, 1978)", "key": {"[1]": {"assay": "Antiplatelet activity in sheep platelet rich plasma assessed as inhibition of ADP-induced platelet aggregation pretreated for 2.5 mins followed by ADP addition by photometric analysis relative to adenosine", "assay_type": "functional, Ovis aries", "outline": "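Sheep PRP (300 000-400 000 platelets/mm³), 37 °C, stirred, Born photometric read-out. Analogue incubated 2.5 min before ADP (final 0.67 μM). Four doses per analogue. Rate taken as initial slope of the aggregation curve. Potency from log dose vs. percent inhibition plots, expressed relative to adenosine run on each PRP batch. Means of at least four determinations.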"}, "Platelet [2]": {"tested_on": "Platelet", "assay": "Antiplatelet activity in sheep platelet rich plasma assessed as inhibition of ADP-induced platelet aggregation pretreated for 2.5 mins followed by ADP addition by photometric analysis", "assay_type": "functional, cell-free", "conditions": "Ovis aries", "outline": "(§1)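 Citrated sheep blood spun 24 min at 140g to give PRP, diluted with platelet-free plasma (1000g, 10 min) to 300 000-400 000 platelets/mm³. Aggregation read photometrically (Born method) at 37 °C in stirred PRP as light transmission or optical density change. Agents dissolved in saline buffered to pH 7.4 with sodium barbitone. ADP added to 0.67 μM.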"}, "Platelet [3]": {"tested_on": "Platelet", "assay": "Antiplatelet activity in sheep platelet rich plasma assessed as inhibition of serotonin-induced platelet aggregation pretreated for 1 min followed by serotonin addition by photometric analysis", "assay_type": "functional, cell-free", "conditions": "Ovis aries", "outline": "(§2)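 Serotonin-induced aggregation in sheep PRP adjusted to 300 000-400 000 platelets/mm³, measured at 37 °C by Born photometry in stirred samples. Inhibitor given 1 min before serotonin, with serotonin final 1.6 μM. Agents dissolved in barbitone-buffered saline, pH 7.4.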"}, "Platelet [4]": {"tested_on": "Platelet", "assay": "Antiplatelet activity in sheep platelet rich plasma assessed as inhibition of ADP-induced platelet aggregation up to 300 uM pretreated for 2.5 mins followed by ADP addition by photometric analysis", "assay_type": "functional, cell-free", "conditions": "Ovis aries", "outline": "as §1"}, "[5]": {"assay": "Stimulation of platelet aggregation in sheep platelet rich plasma at 100 uM pretreated for 1 min followed by ADP addition by photometric analysis", "assay_type": "ADME, cell-free, Ovis aries", "outline": "as §1"}, "Platelet [6]": {"tested_on": "Platelet", "assay": "Antiplatelet activity in sheep platelet rich plasma assessed as inhibition of serotonin-induced platelet aggregation at 100 uM pretreated for 1 min followed by serotonin addition by photometric analysis", "assay_type": "functional, cell-free", "conditions": "Ovis aries", "outline": "as §2"}, "Platelet [7]": {"tested_on": "Platelet", "assay": "Antiplatelet activity in sheep platelet rich plasma assessed as inhibition of ADP-induced platelet aggregation at 100 uM pretreated for 1 min followed by ADP addition by photometric analysis", "assay_type": "functional, cell-free", "conditions": "Ovis aries", "outline": "as §1"}, "Platelet [8]": {"tested_on": "Platelet", "assay": "Antiplatelet activity in sheep platelet rich plasma assessed as inhibition of serotonin-induced platelet aggregation at 200 uM pretreated for 1 min followed by serotonin addition by photometric analysis", "assay_type": "functional, cell-free", "conditions": "Ovis aries", "outline": "as §2"}, "Platelet [9]": {"tested_on": "Platelet", "assay": "Antiplatelet activity in sheep platelet rich plasma assessed as inhibition of ADP-induced platelet aggregation at 3.75 uM pretreated for 1 min followed by ADP addition by photometric analysis", "conditions": "Ovis aries"}, "Rattus norvegicus [10]": {"tested_on": "Rattus norvegicus", "assay": "Cardiotoxicity in anesthetized rat assessed as effect on heart rate up to 2.5 umol/kg, iv", "assay_type": "toxicity, organism-based", "conditions": "in vivo"}, "Rattus norvegicus [11]": {"tested_on": "Rattus norvegicus", "assay": "Toxicity in anesthetized rat assessed as hypotensive potency up to 2.5 umol/kg, iv relative to adenosine", "assay_type": "organism-based", "conditions": "in vivo"}}, "note": "Active and inactive are the calls of the source. The rule behind the calls is not given here."}
{"smiles": "Nc1ncnc2c1ncn2[C@@H]1O[C@H](COP(=O)(O)O)[C@@H](O)[C@H]1O", "note": "[ADENOSINE PHOSPHATE]", "values": [{"measurement": "fold change (FC)", "setting": "[1]", "value": 0.12}, {"measurement": "inhibition", "setting": "Platelet [2]", "value": "Dose-dependent effect"}, {"measurement": "inhibition", "setting": "Platelet [3]", "value": "inactive"}]}
{"smiles": "N.N.Nc1nc(Cl)nc2c1ncn2[C@@H]1O[C@H](COP(O)(O)=S)[C@@H](O)[C@H]1O", "values": [{"measurement": "fold change (FC)", "setting": "[1]", "value": 0.44}, {"measurement": "inhibition", "setting": "Platelet [3]", "value": "inactive"}]}
{"smiles": "CNc1nc(Cl)nc2c1ncn2[C@@H]1O[C@H](COP(=O)(O)O)[C@@H](O)[C@H]1O", "values": [{"measurement": "fold change (FC)", "setting": "[1]", "value": 0.12}, {"measurement": "inhibition", "setting": "Platelet [2]", "value": "Dose-dependent effect"}, {"measurement": "inhibition", "setting": "Platelet [3]", "value": "inactive"}]}
{"smiles": "COc1nc(N)c2ncn([C@@H]3O[C@H](COP(=O)(O)O)[C@@H](O)[C@H]3O)c2n1", "values": [{"measurement": "fold change (FC)", "setting": "[1]", "value": 0.034}, {"measurement": "inhibition", "setting": "Platelet [2]", "value": "Dose-dependent effect"}, {"measurement": "inhibition", "setting": "Platelet [3]", "value": "inactive"}]}
{"smiles": "Nc1nc(Cl)nc2c1ncn2[C@@H]1O[C@H](COS(N)(=O)=O)[C@@H](O)[C@H]1O", "values": [{"measurement": "inhibition", "setting": "Platelet [4]", "value": "inactive"}, {"measurement": "Activity", "setting": "[5]", "value": "Toxic"}, {"measurement": "inhibition", "setting": "Platelet [6]", "value": "Active"}]}
{"smiles": "CCNc1nc(N)c2ncn([C@@H]3O[C@H](COP(=O)(O)O)[C@@H](O)[C@H]3O)c2n1", "values": [{"measurement": "fold change (FC)", "setting": "[1]", "value": 0.027}, {"measurement": "inhibition", "setting": "Platelet [2]", "value": "Dose-dependent effect"}, {"measurement": "inhibition", "setting": "Platelet [3]", "value": "inactive"}]}
{"smiles": "CNc1nc(SC)nc2c1ncn2[C@@H]1O[C@H](COP(=O)(O)O)[C@@H](O)[C@H]1O", "values": [{"measurement": "fold change (FC)", "setting": "[1]", "value": 0.46}, {"measurement": "inhibition", "setting": "Platelet [2]", "value": "Dose-dependent effect"}, {"measurement": "inhibition", "setting": "Platelet [3]", "value": "inactive"}]}
{"smiles": "Nc1nc(Cl)nc2c1ncn2[C@@H]1O[C@H](COP(=O)(O)O)[C@@H](O)[C@H]1O", "values": [{"measurement": "fold change (FC)", "setting": "[1]", "value": 0.12}, {"measurement": "inhibition", "setting": "Platelet [2]", "value": "Dose-dependent effect"}, {"measurement": "inhibition", "setting": "Platelet [3]", "value": "inactive"}]}
{"smiles": "CCOc1nc(N)c2ncn([C@@H]3O[C@H](COP(=O)(O)O)[C@@H](O)[C@H]3O)c2n1", "values": [{"measurement": "fold change (FC)", "setting": "[1]", "value": 0.103}, {"measurement": "inhibition", "setting": "Platelet [2]", "value": "Dose-dependent effect"}, {"measurement": "inhibition", "setting": "Platelet [3]", "value": "inactive"}]}
{"smiles": "Nc1nc(C(F)(F)F)nc2c1ncn2[C@@H]1O[C@H](COP(=O)(O)O)[C@@H](O)[C@H]1O", "values": [{"measurement": "fold change (FC)", "setting": "[1]", "value": 0.22}, {"measurement": "inhibition", "setting": "Platelet [2]", "value": "Dose-dependent effect"}, {"measurement": "inhibition", "setting": "Platelet [3]", "value": "inactive"}]}
{"smiles": "CSc1nc(N)c2ncn([C@@H]3O[C@H](COS(N)(=O)=O)[C@@H](O)[C@H]3O)c2n1", "values": [{"measurement": "inhibition", "setting": "Platelet [7]", "value": "Active"}, {"measurement": "inhibition", "setting": "Platelet [8]", "value": "Active"}]}
{"smiles": "Nc1ncnc2c1ncn2[C@@H]1O[C@H](COP(O)(O)=S)[C@@H](O)[C@H]1O", "values": [{"measurement": "fold change (FC)", "setting": "[1]", "value": 0.04}, {"measurement": "inhibition", "setting": "Platelet [3]", "value": "inactive"}]}
{"smiles": "Nc1ncnc2c1ncn2[C@@H]1O[C@H](CO)[C@@H](O)[C@H]1O", "values": [{"measurement": "inhibition", "setting": "Platelet [9]", "value": "Active"}]}
{"smiles": "CSc1nc(N)c2ncn([C@@H]3O[C@H](COP(=O)(O)O)[C@@H](O)[C@H]3O)c2n1", "values": [{"measurement": "fold change (FC)", "setting": "[1]", "value": 2.41}, {"measurement": "inhibition", "setting": "Platelet [2]", "value": "Dose-dependent effect"}, {"measurement": "inhibition", "setting": "Platelet [3]", "value": "inactive"}, {"measurement": "Activity", "setting": "Rattus norvegicus [10]", "value": "Non-toxic"}, {"measurement": "Activity", "setting": "Rattus norvegicus [11]", "value": "< 1", "unit": "%"}]}
{"smiles": "Nc1ncnc2c1ncn2[C@@H]1O[C@H](COS(N)(=O)=O)[C@@H](O)[C@H]1O", "values": [{"measurement": "inhibition", "setting": "Platelet [4]", "value": "inactive"}, {"measurement": "Activity", "setting": "[5]", "value": "Toxic"}, {"measurement": "inhibition", "setting": "Platelet [8]", "value": "Active"}]}
{"smiles": "CSc1nc(N)c2ncn([C@@H]3O[C@H](COP(O)(O)=S)[C@@H](O)[C@H]3O)c2n1.N.N", "values": [{"measurement": "fold change (FC)", "setting": "[1]", "value": 4}, {"measurement": "inhibition", "setting": "Platelet [3]", "value": "inactive"}, {"measurement": "Activity", "setting": "Rattus norvegicus [10]", "value": "Non-toxic"}, {"measurement": "Activity", "setting": "Rattus norvegicus [11]", "value": "< 1", "unit": "%"}]}
{"smiles": "CCSc1nc(N)c2ncn([C@@H]3O[C@H](COP(=O)(O)O)[C@@H](O)[C@H]3O)c2n1", "values": [{"measurement": "fold change (FC)", "setting": "[1]", "value": 5.2}, {"measurement": "inhibition", "setting": "Platelet [2]", "value": "Dose-dependent effect"}, {"measurement": "inhibition", "setting": "Platelet [3]", "value": "inactive"}, {"measurement": "Activity", "setting": "Rattus norvegicus [10]", "value": "Non-toxic"}, {"measurement": "Activity", "setting": "Rattus norvegicus [11]", "value": "< 1", "unit": "%"}, {"measurement": "inhibition", "setting": "Platelet [9]", "value": "Active"}]}
{"smiles": "CCSc1nc(N)c2ncn([C@@H]3O[C@H](COP(O)(O)=S)[C@@H](O)[C@H]3O)c2n1.N.N", "values": [{"measurement": "fold change (FC)", "setting": "[1]", "value": 13.4}, {"measurement": "inhibition", "setting": "Platelet [3]", "value": "inactive"}, {"measurement": "Activity", "setting": "Rattus norvegicus [10]", "value": "Non-toxic"}, {"measurement": "Activity", "setting": "Rattus norvegicus [11]", "value": "< 1", "unit": "%"}, {"measurement": "inhibition", "setting": "Platelet [9]", "value": "Active"}]}
{"smiles": "CNc1nc(N)c2ncn([C@@H]3O[C@H](COP(=O)(O)O)[C@@H](O)[C@H]3O)c2n1", "values": [{"measurement": "fold change (FC)", "setting": "[1]", "value": 0.027}, {"measurement": "inhibition", "setting": "Platelet [2]", "value": "Dose-dependent effect"}, {"measurement": "inhibition", "setting": "Platelet [3]", "value": "inactive"}]}
